The subject of one data set is humans. The following applies: exposure levels capable of fully blocking the GIPR; cited from earlier work.
Data set [1] is described as follows: Pharmacokinetics in Göttingen minipigs. The format is in vivo. Conditions: female, minipig, plasma, sc, 3 nmol/kg. Put shortly:
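Two female Göttingen minipigs (30–35 kg) per test compound, each given a single SC dose of 3 nmol/kg (0.04 mL/kg) in the inguinal fold or behind the ear. Up to 10 blood samples were drawn via an ear-vein central venous catheter to 129 h into chilled EDTA tubes. Plasma (2000 RCF, 15 min, 4 °C) was frozen and assayed by LC-MS/MS. Half-life came from a one-phase exponential decay fit.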

The test system of data set [2] is HFD-induced obese cynomolgus monkeys. The data set is described as follows: Efficacy study in obese non-human primates. The format is in vivo, M. fascicularis. The following applies: 42-day daily SC treatment.

For `CC[C@H](C)[C@H](NC(=O)[C@H](CO)NC(=O)[C@H](Cc1ccc(O)cc1)NC(=O)[C@H](CC(=O)O)NC(=O)[C@H](CO)NC(=O)[C@@H](NC(=O)[C@H](Cc1ccccc1)NC(=O)[C@@H](NC(=O)CNC(=O)[C@@H](N)CCC(=O)O)[C@@H](C)O)[C@@H](C)CC)C(=O)N[C@@H](C)C(=O)N[C@@H](CCSC)C(=O)N[C@@H](CC(=O)O)C(=O)N[C@@H](CCCCN)C(=O)N[C@H](C(=O)N[C@@H](Cc1c[nH]cn1)C(=O)N[C@@H](CCC(N)=O)C(=O)N[C@@H](CCC(N)=O)C(=O)N[C@@H](CC(=O)O)C(=O)N[C@@H](Cc1ccccc1)C(=O)N[C@H](C(=O)N[C@@H](CC(N)=O)C(=O)N[C@@H](Cc1c[nH]c2ccccc12)C(=O)N[C@@H](CC(C)C)C(=O)N[C@@H](CC(C)C)C(=O)N[C@@H](C)C(=O)N[C@@H](CCC(N)=O)C(=O)N[C@@H](CCCCN)C(N)=O)C(C)C)[C@@H](C)CC` [GIP(3–30)NH2], in the data set with humans, the “nausea, comfort or other side effects” value is on record as “no alterations in nausea, comfort, or any other side effects”.

As a reminder, the AUC(0-inf) is total exposure, with the tail of the curve extrapolated. A high value points to high exposure. What is called half-life is the time needed for the level to fall by half in the phase considered. Lower therefore signals rapid decline. In data set [1], `CC[C@H](C)[C@H](NC(=O)[C@H](CC(C)C)NC(=O)[C@H](Cc1c[nH]c2ccccc12)NC(=O)[C@H](CCC(N)=O)NC(=O)[C@@H](NC(=O)[C@H](Cc1ccccc1)NC(=O)[C@H](C)NC(=O)[C@H](CCCCNC(=O)COCCOCCNC(=O)COCCOCCNC(=O)CC[C@H](NC(=O)CCCCCCCCCCCCCCCCCCC(=O)O)C(=O)O)NC(=O)[C@H](CCC(N)=O)NC(=O)[C@H](C)NC(=O)[C@@H](NC(=O)[C@H](CCCCN)NC(=O)[C@H](CC(=O)O)NC(=O)[C@H](CC(C)C)NC(=O)C(C)(C)NC(=O)[C@@H](NC(=O)[C@H](CO)NC(=O)[C@H](Cc1ccc(O)cc1)NC(=O)[C@H](CC(=O)O)NC(=O)[C@H](CO)NC(=O)[C@@H](NC(=O)[C@H](Cc1ccccc1)NC(=O)[C@@H](NC(=O)CNC(=O)[C@H](CCC(=O)O)NC(=O)C(C)(C)NC(=O)[C@@H](N)Cc1ccc(O)cc1)[C@@H](C)O)[C@@H](C)O)[C@@H](C)CC)[C@@H](C)CC)C(C)C)C(=O)N[C@@H](C)C(=O)NCC(=O)NCC(=O)N1CCC[C@H]1C(=O)N[C@@H](CO)C(=O)N[C@@H](CO)C(=O)NCC(=O)N[C@@H](C)C(=O)N1CCC[C@H]1C(=O)N1CCC[C@H]1C(=O)N1CCC[C@H]1C(=O)N[C@@H](CO)C(N)=O` [Tirzepatide] gave an area under the curve AUC(0-inf) of 4.12 µM·h and a half-life of 83 h.

As to `CCCCCCCCCCCCCCCC(=O)N[C@@H](CCC(=O)NCCCC[C@H](NC(=O)[C@H](C)NC(=O)[C@H](C)NC(=O)[C@H](CCC(N)=O)NC(=O)CNC(=O)[C@H](CCC(=O)O)NC(=O)[C@H](CC(C)C)NC(=O)[C@H](Cc1ccc(O)cc1)NC(=O)[C@H](CO)NC(=O)[C@H](CO)NC(=O)[C@@H](NC(=O)[C@H](CC(=O)O)NC(=O)[C@H](CO)NC(=O)[C@@H](NC(=O)[C@H](Cc1ccccc1)NC(=O)[C@@H](NC(=O)CNC(=O)[C@H](CCC(=O)O)NC(=O)[C@H](C)NC(=O)[C@@H](N)Cc1cnc[nH]1)[C@@H](C)O)[C@@H](C)O)C(C)C)C(=O)N[C@@H](CCC(=O)O)C(=O)N[C@@H](Cc1ccccc1)C(=O)N[C@H](C(=O)N[C@@H](C)C(=O)N[C@@H](Cc1c[nH]c2ccccc12)C(=O)N[C@@H](CC(C)C)C(=O)N[C@H](C(=O)N[C@@H](CCCNC(=N)N)C(=O)NCC(=O)N[C@@H](CCCNC(=N)N)C(=O)NCC(=O)O)C(C)C)[C@@H](C)CC)C(=O)O` [Liraglutide], the “tolerability / side effects” value in data set [2] is “one NHP in the liraglutide monotreatment group that stopped eating and drinking”.
